In the EternaBench riboswitch data:

System: MS2 coat protein
Assay: apparent Kd, MS2 coat protein; higher = weaker binding; RNA-MaP array; FMN 200 µM where present
Procedure, shortened: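 In 100 mM Tris-HCl pH 7.5, 80 mM KCl, 4 mM MgCl2, BSA, DTT, yeast tRNA and Tween-20, SNAP-549-labelled MS2 coat protein was titrated from 0.7 or 1.5 nM, doubling to 3 µM, over designs transcribed by stalled E. coli RNA polymerase on Illumina sequencing-chip clusters. This was done first without ligand, then with ligand held constant. After green signal was normalised to red-channel RNA signal and control-cluster median Fmax, the apparent Kd was taken as the median of filtered per-cluster binding-curve fits.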

[1] = designed as: ON switch for flavin mononucleotide, no ligand
[2] = ligand present: flavin mononucleotide, designed as: ON switch for flavin mononucleotide
[3] = designed as: OFF switch for flavin mononucleotide, no ligand
[4] = ligand present: flavin mononucleotide, designed as: OFF switch for flavin mononucleotide

| Sequence | apparent Kd [1] | apparent Kd [2] | apparent Kd [3] | apparent Kd [4] |
| --- | --- | --- | --- | --- |
| GCGUAAUAGGUGUAGCUAGUCAUUCAAGAAGGGUGGAGAACAUGAGGAUCACCCAUGUGGUUUAUACAGGAUAUUGAUAUACGC | 258 nM | 51.2 nM |  |  |
| GCAUGAGACUAAGGAUAUGAUGUACCUAUAUGUGACAUGAGGAUCACCCAUGUGGUAAGUAUGAUUCAGAAGGUAGAGAUAUGC | 67.8 nM | 28.3 nM |  |  |
| GUCAGCUCGCGAGGAUAUACAACACUGCUUCGGCAGUGUAUUAAGAUCACAUGAGGAUCACCCAUGUAGAAGGCACGAGCUGAU |  |  | 10.4 nM | 145 nM |
| UUAACACAUGAGGAUCACCCAUGUUAGGAUAUUGUGGUGGGAACAACUGGGAAACGCACGAGAAGGGACACACA |  |  | 35.7 nM | 26.2 nM |
| UAGACACUUACAGGAUAUAGGGCAGAGGGUGCCCUAGAAGGGUGAACAUGAGGAUCACCCAUGUAUGUGUCUGAUUAGAAGGCA | 36.2 nM | 69.4 nM |  |  |
| AGAGCCGGCACUGAGGAUAUUCAUAUUAAAACAUGAGGAUCACCCAUGUAGGCCAGAAGGCCUUGGGAGAAGGCAGGUCGGCUCU | 407 nM | 29.5 nM |  |  |
| GGACGUCACAUCUACAUGAGGAUCACCCAUGUCUCUUGAGAUGAGGAUAUGUAUACGAAUCGUUUAUAGAAGGCAUGGACGUCC | 348 nM | 325 nM |  |  |
| CGGAUCGCAUGAGGAUAUGGUCAGGUUUCCUGACCAGAAGGCAUGUCAUAAGACAUGAGGAUCACCCAUGUAGUUAAGAUCCGA | 577 nM | 40.2 nM |  |  |
| UUUUCUUUUGUGAGGAUAUACUUCUUUUUUUUUUUGUAGAAGGCACAUGAGGAUCACCCAUGUUUUCUUUUCUG |  |  | 18.9 nM | 21.8 nM |
| GUAACAUGAGGAUCACCCAUGUAUAGAACACUCAAUAGAUCUGAGGAUAUACUAGAAUUUACGUAGUAGAAGGCAGUGGGUACA | 64.1 nM | 33.6 nM |  |  |
| UUUUUGCUAUAUACAUGAGGAUCACCCAUGUCCACUGACAGACAGGAUAUCCUUAGAAACUAGCAGGAGAAGGGUCAGUCAUAC | 487 nM | 69 nM |  |  |
| UUUGUUUGCGGAGGAUAUAUAAGUGGAUCACCCAUAGAAGGCCGAACAUGAGGAUCACCCAUGUUACAUGAGGAUCACCCAUGU |  |  | 45.8 nM | 51.5 nM |
| GUGCAUGUGCGAACUAACCCACAUGAGGAUCACCCAUGUAGGAGAAGGGUCCGGAGGUGCCGUGGACAGGAUAUCCUACGCCUU |  |  | 17.5 nM | 33.2 nM |
| CUUUUGUGAGGAUAUUAGUAGUAAAUAAAUAUAAUUACUACUGAGAAGGCACAUGAGGAUCACCCAUGUUCCUC |  |  | 34.1 nM | 186 nM |
| GUGUUUGAUGAGGAUAUCGCUGUGGGUACACAGCGAGAAGGCAUUACAUGAGGAUCACCCAUGUAGUGUGGGUU |  |  | 24 nM | 105 nM |
| AGAUCUCAAUAAGAUCCAAUACGAACAUGAGGAUCACCCAUGUAGGAUAUGCUAGAAGUAGAGUAGCAGAAGGACAAUUACCUU |  |  | 19.9 nM | 19.7 nM |
| CGAUCCCUGUAGAAGGGAGCACCGCAAAACGUGAACCGGUCGCACCGGUGCUUAGGAUAUACAUGAGGAUCACCCAUGUAAAGG |  |  | 15.3 nM | 20.2 nM |
| GCGCAAACAUGAGGAUAUGUAUUAAAUAAUAAUACAGAAGGCAUGUCAAAUGACAUGAGGAUCACCCAUGUUGGCAAAAUGCGC | 80.6 nM | 15.9 nM |  |  |
| UGCGUACAAGCAAACAUGAGGAUCACCCAUGUGGUCUCAUGCGAGGAUAUCGGGAAGGAGGAUUCCGAGAAGGUGCGGUGAGCC | 116 nM | 27.9 nM |  |  |
| GUCGGAAACGACAAUGAUAGGACUGAGGAUAUACAUAAGUAAGUCCUUACAUGAGGAUCACCCAUGUAGAAGGCAGUCCUAUCU |  |  | 43.9 nM | 502 nM |
| GUGGUACAUGAGGAUCACCCAUGUGUGGGCGCGUGAGGAUAUGUCCGUACCUGGCGUACGAUAGAAGGCAUGGUGC | 73.9 nM | 34.6 nM |  |  |
| AAUAAACUCACAGGAUAUAGCAUAGGUCGCGUGUACUUACAGGCGACUAUGCUAGAAGGGUGACCACAUGAGGAUCACCCAUGU | 887 nM | 188 nM |  |  |
| UUAGGACAUGAGGAUCACCCAUGUGAGGAUAUGCUGCAGGGAGGUCCCAGCAAUAUUCGUAGAAGGCAUAAGGG |  |  | 221 nM | 177 nM |
| UUAAUUAAUUAAUUGCAGUUUACAUGAGGAUCACCCAUGUAUAAGGAUAUCGUCAGGAAUACUGACGAGAAGGUAUACAUCUGC |  |  | 19 nM | 31.8 nM |

| Sequence | apparent Kd [1] | apparent Kd [2] | apparent Kd [3] | apparent Kd [4] |
| --- | --- | --- | --- | --- |
| GUAGUUUAUGUAGGAUAUGCGAGGCGAGCCUAAGCAGAAGGACAUGAGGAUCACCCAUGUAUUGCGGUCUGCGUUCAGAUCGCU |  |  | 33.2 nM | 133 nM |
| GCAGACGUAGUGAGGAUAUGCUCUACCUCGGUAGAGCAGAAGGCACAUGAGGAUCACCCAUGUGAUUUCUCUGC |  |  | 37.2 nM | 421 nM |
| GCGUUCUUGUAGAAGGUACAUACGACAUCUUAUAAACGCUUGACACAUGAGGAUCACCCAUGUUGUAAGGAUAUACAUGAACGC | 6.82 nM | 7.03 nM |  |  |
| AAUUAUUAUUGAGGAUAUCGUAUUGAAAUAAUAUGAGAAGGCGGGAUAAACAUGAGGAUCACCCAUGUGAGCCUGAUGCUUGUG |  |  | 16.6 nM | 16.3 nM |
| UGCAGACAUGAGGAUCACCCAUGUCAGGAUAUUGGACUAUGCAAUGUAUUGUUAGUACCAAGAAGGGACCCGUC |  |  | 31.8 nM | 27.2 nM |
| AAAAAGUCAGGAUAUAUCAAAAAAAAAGAAAAAAAAAAAAGAUAGAAGGGACAUGAGGAUCACCCAUGUAAAAA |  |  | 50.9 nM | 42.1 nM |
| AACACGAGAGGUGUUAUCUAACCACAUGAGGAUCACCCAUGUAAGGAUAUCGCGGCUAUCGGCAUCGAGAAGGUACAGGGUGCA |  |  | 44.1 nM | 93.6 nM |
| GUUGUAAUGUCAGGAUAUAUAAUAAGUCAUACAGUAGAAGGGAUAAUUAUACUCAUGUACAUGAGGAUCACCCAUGUUAAAUAG | 63.6 nM | 37.9 nM |  |  |
| AAGUCAGCAGGAUAUGCGAUGUUGGGCUAGGUAGCUUGACCACAUGAGGAUCACCCAUGUAGAAGGGCUGGCUA |  |  | 17.4 nM | 14 nM |
| GUGGUUGUCGUAGGAUAUGUAGGAUAUUCCUACAUGAGGAUCACCCAUGUUCGCAUGGAAGAAGGACGGAAGGACGAUGACCAC | 156 nM | 129 nM |  |  |
| UGAGUAGCGAAACAACGCACAUGAGGAUCACCCAUGUCUACACAGGAUAUGCGACGCUCCAGUUAGCAGAAGGGUGAACUCAAA | 36.4 nM | 89.7 nM |  |  |
| UUCAGCUCGUGAGGAUAUACAUGUGCUGGAAACAGCACUAAAGAUUUCACAUGAGGAUCACCCAUGUAGAAGGCACGAGCUGAG |  |  | 16.2 nM | 39.4 nM |
| UUAUACGCUGAGGAUAUUAUCACUGAGAGGUGAUGAGAAGGCGGUACAUGAGGAUCACCCAUGUCUAUGGGCAG |  |  | 282 nM | 240 nM |
| UUGAGGUGCAAGAAGGGUCACAUGAGGAUCACCCAUGUCAUGUGAAGUCUCGAGAUUUUAUAUGGAUAGGAUAUUGCACCGAAC | 197 nM | 98.2 nM |  |  |
| UAGAAGUCAGGAUAUCCAGCUCGUCACUUGCGUGAUGAGUUGGAGAAGGGACAUGAGGAUCACCCAUGUAAAGU |  |  | 56.3 nM | 58.3 nM |
| GCAUGCAAGUAGAAGGUCGGAUAUUUUGAUACCGAAGGAUAUACAGAAUCAUAUCCACAUGAUAACAUGAGGAUCACCCAUGUA |  |  | 21.4 nM | 26.7 nM |
| UGAUAGGACAGAGGAUAUACAGAUAGGAUCUACUAUCAAACAGUCCUGACAUGAGGAUCACCCAUGUAGAAGGCUGUCCUAUCU |  |  | 22.7 nM | 98.8 nM |
| GCACGAGACUAAGGAUAUGGUGUACCUACAUGUAACAUGAGGAUCACCCAUGUAGUAAGUAUGAUUCAGAAGGUAGAGACGUGC | 47.3 nM | 18.6 nM |  |  |
| UUUAACUGCUAGAAGGGUGACAUGAGGAUCACCCAUGUGCUAGGCGUGCAUAAGCACCCUUAGCCACAGGAUAUAGUAGUUGAC | 112 nM | 64.5 nM |  |  |
| UAGUAUAAGGGCAUUACACAUGAGGAUCACCCAUGUACGUUAGAGGAUAUGCAUUACAGUUGAAAGUAGAAGGUUAGAGAAGGG |  |  | 40.5 nM | 46.5 nM |
| AGUGUCAUCCAGAAGGAGAUGGACAUGAGGAUCACCCAUGUUCCAUGAUCUAGGAUAUGGAUGAUACAGCUACGUUUCGUAGCA | 4.61 nM | 4.73 nM |  |  |
| UUUGACCUAGGAUAUACAUGAGGAUCACCCAUGUUCCGGUGGGUUAACGACAACCUCAGUAGAAGGAGGAGCUU |  |  | 31.8 nM | 58.9 nM |
| GCAGCACAGAUUUACAUGAGGAUCACCCAUGUCUAUUAAGAUGAGGAUAUGCUUCGAAUGAUGUUGCAGAAGGCAUUGUGCUGC | 10.9 nM | 6.6 nM |  |  |
| GGUCCUCUGGUGAGGAUAUCUACCCAGGCAGCUGGAGAGAAGGCACAUGAGGAUCACCCAUGUAGCAGAAAACC |  |  | 9.98 nM | 17 nM |
